ChEMBL document CHEMBL4011638, “Semisynthetic Flavone-Derived Antimicrobials with Therapeutic Potential against Methicillin-Resistant Staphylococcus aureus (MRSA)” (J Med Chem, 2017)
Values after ≈ are worked out from the molar mass of the structure shown. Active and inactive are the calls of the source. The calls are words filed in the database; no cut-off is given here.

What was measured:
Bacillus cereus = assay: Antibacterial activity against Bacillus cereus ATCC 11778 after 24 hrs by broth microdilution method; assay type: functional; conditions: ATCC 11778, 24 h
In short: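 MIC by CLSI broth microdilution in cation-adjusted Mueller–Hinton broth, tubes. Compounds in H2O or DMF, diluted in PBS to 1000 μg/mL stocks, then serial 2-fold dilutions (final DMF 2.5%). Inoculum ~5×10^5 CFU/mL from TSA plates grown 35 °C 20 h. Incubation 35 °C 24 h; MIC = no visible growth vs control. Biological replicates.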

Staphylococcus aureus [1] = assay: Antibacterial activity against Staphylococcus aureus DM4001R after 24 hrs by broth microdilution method; assay type: functional
In short: (§1)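 Broth microdilution per CLSI in cation-adjusted Mueller−Hinton broth, in tubes. Compounds dissolved in H2O or DMF, then diluted in PBS to 1000 μg/mL stocks. Serial 2-fold dilutions were made, with final DMF 2.5%. Organisms were grown on TSA at 35 °C for 20 h and adjusted to ~5× 10^5 CFU/mL. Tubes were incubated at 35 °C for 24 h. MIC was the lowest concentration with no visible growth versus control. Biological replicates.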

Staphylococcus aureus [2] = assay: Antibacterial activity against methicillin-resistant Staphylococcus aureus DM 21455 after 24 hrs by broth microdilution method; assay type: functional; conditions: DM 21455, 24 h; in short: as §1
Staphylococcus aureus [3] = assay: Antibacterial activity against methicillin-resistant Staphylococcus aureus DM 9808R after 24 hrs by broth microdilution method; assay type: functional; in short: as §1
Staphylococcus aureus [4] = assay: Antibacterial activity against Staphylococcus aureus ATCC 29213 infected in C57BL6 mouse keratitis model assessed as log reduction in bacterial burden at 0.5 % administered 4 times daily at 2 hrs interval for 1 day; assay type: functional
In short: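 C57BL6 mice, 6–8 weeks, 20–30 g, four per group, anesthetized with ketamine/xylazine. Right cornea scratched (three 1 mm cuts), 10 μL of 6×10^8 CFU/mL S. aureus ATCC 29213 in PBS applied topically. From day 1, 0.5% drug in PBS (12 mM, pH 7.2) given 4 times at 2 h intervals. Corneas homogenized in 0.9% NaCl/0.25% BSA, diluted, plated in duplicate on TSA, 48 h at 35 °C.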

Staphylococcus aureus [5] = assay: Antibacterial activity against methicillin-sensitive Staphylococcus aureus DM4299 after 24 hrs by broth microdilution method; assay type: functional; conditions: DM4299, 24 h; in short: as §1
Staphylococcus aureus [6] = assay: Antibacterial activity against methicillin-resistant Staphylococcus aureus DB68004 after 24 hrs by broth microdilution method; assay type: functional; conditions: DB68004, 24 h; in short: as §1
Staphylococcus aureus [7] = assay: Induction of plasma membrane permeability in methicillin-resistant Staphylococcus aureus DM9808R assessed as increase in fluorescence intensity at 12.5 ug/ml measured every 1 sec for 50 mins by SYTOX green dye based fluorimetric assay; assay type: functional
In short: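 Exponential-phase MRSA DM9808R grown on TSA, washed twice and resuspended in PBS (10 mM, pH 7) to OD600 0.2. Cells were loaded with 0.3 μM SYTOX Green in the dark until fluorescence stabilized. Test samples were then added (final DMF 0.5%). Fluorescence at ex 504/em 523 nm was recorded every 1 s for 50 min. Biological replicates.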

Staphylococcus aureus [8] = assay: Antibacterial activity against methicillin-resistant Staphylococcus aureus BAA-38 after 24 hrs by broth microdilution method; assay type: functional; conditions: BAA-38, 24 h; in short: as §1
[9] = Ratio of HC50 for New Zealand white rabbit RBC to MIC for methicillin-sensitive Staphylococcus aureus DM4583R
In short: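 HC50 measured on fresh New Zealand white rabbit RBCs, washed three times in PBS, at 4% v/v final. Cells were incubated with 2-fold serial dilutions (DMF final 0.5%) at 37 °C for 1 h, then centrifuged. Supernatant absorbance was read at 576 nm, with PBS as 0% and 2% Triton X-100 as 100% lysis. HC50 is the concentration lysing 50% of cells, divided by MIC from broth microdilution.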

Staphylococcus aureus [10] = assay: Antibacterial activity against methicillin-sensitive Staphylococcus aureus ATCC 29213 after 24 hrs by broth microdilution method; assay type: functional; conditions: ATCC 29213, 24 h; in short: as §1
Staphylococcus aureus [11] = assay: Antibacterial activity against methicillin-sensitive Staphylococcus aureus DM4583R after 24 hrs by broth microdilution method; assay type: functional; in short: as §1
Staphylococcus aureus [12] = assay: Antibacterial activity against methicillin-resistant Staphylococcus aureus ATCC 700699 after 24 hrs by broth microdilution method; assay type: functional; conditions: ATCC 700699, 24 h; in short: as §1
Lipid bilayer = assay: Membrane permeabilization activity in DOPE/DOPG large unilamellar liposomes assessed as leakage of calcein at 1:4 to 1:8 compound to lipid ratio by fluorescence assay
Staphylococcus aureus [13] = assay: Antibacterial activity against methicillin-sensitive Staphylococcus aureus DM4400R after 24 hrs by broth microdilution method; assay type: functional; in short: as §1
Staphylococcus aureus [14] = assay: Antibacterial activity against methicillin-resistant Staphylococcus aureus ATCC 43300 after 24 hrs by broth microdilution method; assay type: functional; conditions: ATCC 43300, 24 h; in short: as §1
Staphylococcus aureus [15] = assay: Antibacterial activity against methicillin-sensitive Staphylococcus aureus ATCC 29737 after 24 hrs by broth microdilution method; assay type: functional; conditions: ATCC 29737, 24 h; in short: as §1
Staphylococcus aureus [16] = assay: Antibacterial activity against methicillin-resistant Staphylococcus aureus DB6506 after 24 hrs by broth microdilution method; assay type: functional; conditions: DB6506, 24 h; in short: as §1
Staphylococcus aureus [17] = assay: Antibacterial activity against methicillin-resistant Staphylococcus aureus DB57964 after 24 hrs by broth microdilution method; assay type: functional; conditions: DB57964, 24 h; in short: as §1
Staphylococcus aureus [18] = assay: Antibacterial activity against methicillin-sensitive Staphylococcus aureus ATCC 6538 after 24 hrs by broth microdilution method; assay type: functional; conditions: ATCC 6538, 24 h; in short: as §1
Staphylococcus aureus [19] = assay: Ratio of MIC for Staphylococcus aureus ATCC 29213 after […] passages to MIC for Staphylococcus aureus ATCC 29213; assay type: functional
In short: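 Serial passage. Initial MIC was determined against S. aureus ATCC29213 by broth microdilution. Bacteria from duplicate tubes at 0.5× MIC were diluted to ~5 × 10^5 CFU/mL for the next MIC round. Each round was incubated at 35 °C for 24 h and the fold increase in MIC recorded. Gatifloxacin and norfloxacin served as comparators. Repeated for 17 passages, biological replicates.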

For `CCN(CC)CCOc1cc(O)c2c(=O)c(OCCN(CC)CC)c(-c3ccc(OC)cc3)oc2c1CC=C(C)C`, the MIC (Bacillus cereus) was over 50 µg/mL, the MIC (Staphylococcus aureus [1]) was 50 µg/mL and the MIC (Staphylococcus aureus [2]) was 50 µg/mL. For the same compound, the MIC (Staphylococcus aureus [3]) was over 50 µg/mL.

In the case of `COC(=O)[C@H](CCCNC(=N)N)NC(=O)COc1cc(O)c2c(=O)c(O)c(-c3ccc(OC)cc3)oc2c1CC=C(C)C`, the MIC (Bacillus cereus) is reported as 10.4 µM, the MIC (Staphylococcus aureus [1]) is reported as 5.2 µM and the MIC (Staphylococcus aureus [2]) is reported as 10.4 µM. It also gave an MIC (Staphylococcus aureus [3]) of 5.2 µM.

For `C[C@H]1COc2c(N3CCN(C)CC3)c(F)cc3c(=O)c(C(=O)O)cn1c23`, the Activity (Staphylococcus aureus [4]) was “Active”.

In the case of `COc1ccc(-c2oc3c(CC=C(C)C)c(O)cc(O)c3c(=O)c2O)cc1` [ICARITIN], the MIC (Staphylococcus aureus [5]) is reported as 50 µg/mL (≈ 136 µM), the MIC (Staphylococcus aureus [6]) is reported as 50 µg/mL (≈ 136 µM) and the Activity (Staphylococcus aureus [7]) is reported as “inactive”. The MIC (Staphylococcus aureus [8]) was 50 µg/mL (≈ 136 µM), the MIC (Bacillus cereus) was 136 µM and the MIC (Staphylococcus aureus [1]) was 50 µg/mL. For the same compound, the Ratio [9] was over 8, the MIC (Staphylococcus aureus [10]) was 50 µg/mL (≈ 136 µM) and the MIC (Staphylococcus aureus [11]) was 50 µg/mL (≈ 136 µM). The MIC (Staphylococcus aureus [12]) was 50 µg/mL (≈ 136 µM), the Activity (Lipid bilayer) was under 5% and the MIC (Staphylococcus aureus [13]) was 50 µg/mL (≈ 136 µM). For the same compound, the MIC (Staphylococcus aureus [14]) was 50 µg/mL (≈ 136 µM), the MIC (Staphylococcus aureus [15]) was 50 µg/mL (≈ 136 µM) and the MIC (Staphylococcus aureus [2]) was 50 µg/mL. It also gave an MIC (Staphylococcus aureus [3]) of 50 µg/mL, an MIC (Staphylococcus aureus [16]) of 50 µg/mL (≈ 136 µM) and an MIC (Staphylococcus aureus [17]) of 50 µg/mL (≈ 136 µM). It also gave an MIC (Staphylococcus aureus [18]) of 50 µg/mL (≈ 136 µM).

`CC(C)(C)c1cc(C(C)(C)C)c2[nH]c(C(C)(C)C)c(C[C@H](NC(=O)[C@@H](N)CCCNC(=N)N)C(=O)N[C@@H](CCCNC(=N)N)C(=O)NCCc3ccccc3)c2c1` [LTX-109] gave an MIC (Staphylococcus aureus [5]) of 4 µg/mL (≈ 5.08 µM), an MIC (Staphylococcus aureus [6]) of 4 µg/mL (≈ 5.08 µM) and an MIC (Staphylococcus aureus [8]) of 4 µg/mL (≈ 5.08 µM). It also gave a Ratio [9] of 44, an MIC (Staphylococcus aureus [10]) of 4 µg/mL (≈ 5.08 µM) and an MIC (Staphylococcus aureus [11]) of 4 µg/mL (≈ 5.08 µM). It also gave an MIC (Staphylococcus aureus [12]) of 4 µg/mL (≈ 5.08 µM), an MIC (Staphylococcus aureus [13]) of 4 µg/mL (≈ 5.08 µM) and an MIC (Staphylococcus aureus [14]) of 4 µg/mL (≈ 5.08 µM). For the same compound, the MIC (Staphylococcus aureus [15]) was 4 µg/mL (≈ 5.08 µM), the MIC (Staphylococcus aureus [16]) was 4 µg/mL (≈ 5.08 µM) and the MIC (Staphylococcus aureus [17]) was 4 µg/mL (≈ 5.08 µM). It also gave an MIC (Staphylococcus aureus [18]) of 4 µg/mL (≈ 5.08 µM).

`COc1c(N2CCNC(C)C2)c(F)cc2c(=O)c(C(=O)O)cn(C3CC3)c12` (centres undefined) [GATIFLOXACIN] showed a Ratio (Staphylococcus aureus [19]) of 64.

`CCN(CC)CCCCOc1cc(O)c2c(=O)c(OCCCCN(CC)CC)c(-c3ccc(OC)cc3)oc2c1CC=C(C)C` showed an MIC (Bacillus cereus) of 6.25 µg/mL, an MIC (Staphylococcus aureus [1]) of 25 µg/mL and an MIC (Staphylococcus aureus [2]) of 12.5 µg/mL. It also gave an MIC (Staphylococcus aureus [3]) of 12.5 µg/mL.

For `COC(=O)[C@H](CCCCN)NC(=O)COc1cc(O)c2c(=O)c(OCC(=O)N[C@@H](CCCCN)C(=O)OC)c(-c3ccc(OC)cc3)oc2c1CC=C(C)C`, the Activity (Staphylococcus aureus [7]) was “Active”, the MIC (Bacillus cereus) was 32.5 µM and the MIC (Staphylococcus aureus [1]) was 32.5 µM. For the same compound, the Activity (Lipid bilayer) was 30%, the MIC (Staphylococcus aureus [2]) was 32.5 µM and the MIC (Staphylococcus aureus [3]) was 32.5 µM.

For `N=C(N)NCCCCC(=O)Nc1cc(C(F)(F)F)cc(NC(=O)c2cc(C(=O)Nc3cc(C(F)(F)F)cc(NC(=O)CCCCNC(=N)N)c3O[C@@H]3CCNC3)ncn2)c1O[C@@H]1CCNC1` [BRILACIDIN], the MIC (Staphylococcus aureus [5]) was 1 µg/mL (≈ 1.07 µM), the MIC (Staphylococcus aureus [6]) was 1 µg/mL (≈ 1.07 µM) and the MIC (Staphylococcus aureus [8]) was 1 µg/mL (≈ 1.07 µM). It also gave a Ratio [9] of 558, an MIC (Staphylococcus aureus [10]) of 1 µg/mL (≈ 1.07 µM) and an MIC (Staphylococcus aureus [11]) of 1 µg/mL (≈ 1.07 µM). The MIC (Staphylococcus aureus [12]) was 1 µg/mL (≈ 1.07 µM), the MIC (Staphylococcus aureus [13]) was 1 µg/mL (≈ 1.07 µM) and the MIC (Staphylococcus aureus [14]) was 1 µg/mL (≈ 1.07 µM). It also gave an MIC (Staphylococcus aureus [15]) of 1 µg/mL (≈ 1.07 µM), an MIC (Staphylococcus aureus [16]) of 1 µg/mL (≈ 1.07 µM) and an MIC (Staphylococcus aureus [17]) of 1 µg/mL (≈ 1.07 µM). The MIC (Staphylococcus aureus [18]) was 1 µg/mL (≈ 1.07 µM).

`COc1ccc(-c2oc3c(CC=C(C)C)c(OCCCCN(C)C)cc(O)c3c(=O)c2OCCCCN(C)C)cc1` gave an MIC (Bacillus cereus) of 25 µg/mL, an MIC (Staphylococcus aureus [1]) of 25 µg/mL and an MIC (Staphylococcus aureus [2]) of 12.5 µg/mL. The MIC (Staphylococcus aureus [3]) was 12.5 µg/mL.
